Bioassay records from PubChem.
Shown are actives, neighbours in structure and some others; about 3.9% of the full set was active somewhere.
697 NFkB inh: inhibitors of PMA/ionomycin-induced NF-kB reporter, 697 cells, primary screen, B-cell NF-kB inhibitor project, cell-based, luminescence, uHTS | hit rate 0.33% among 330,000 | 697 B-cell NF-kB luciferase reporter, 16 h | inhibition, % at 4 µM; in the data active = inhibition above about 35%
XBP1 UPR activ: activators of adaptive XBP1 UPR arm, primary screen, cell-based, CHO-XBP1 luciferase reporter, luminescence, uHTS; hit rate 0.33% among 330,000; IRE1-XBP1 UPR activation; percent of tunicamycin response, DMSO as zero; AID 463104, 2010; activation, % at 20 µM;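 active = versus positive control, 20 µM dose yields 30% or more activation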;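 also: 100% = tunicamycin at 10 µg/mL and 0% = DMSO only wells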
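Material: CHO-XBP1 cells stably carrying IRE1-XBP1-driven luciferase reporter / Amount: 1000 cells per well / Compound: 20 µM, 1% DMSO / Times: 6 h treatment, 37 °C / Detection: luciferase luminescence / Measure: % activation of reporter signal versus tunicamycin and DMSO controls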
CHOP inhibitor: inhibitors of CHOP promoter induction, primary screen, cell-based, unfolded protein response, luciferase reporter. hit rate 3.8% among 220,000. inhibition, % at 10 µM. CHO-K1 CHOP-promoter luciferase, tunicamycin-induced, 15-18 h;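 active = compounds that reduced the stress-induced luciferase reporter signal by more than about 70% of percent inhibition, limit read from the data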;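 also: 0% = tunicamycin plus vehicle and 100% = wells without tunicamycin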
UPR CHOP act: activators of apoptotic CHOP UPR arm, primary screen, cell-based, CHO-CHOP luciferase reporter, luminescence, uHTS; hit rate 0.34% among 330,000; activation, % at 10 µM; AID 449763, 2010; UPR activation; percent of tunicamycin response over DMSO baseline;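 active = at 10 µM dose, activation of 40% or more, normalized to positive control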;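 also: 100% = tunicamycin at 10 µg/mL and 0% = DMSO alone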
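measured by = luciferase luminescence | assay system = CHO-CHOP cells, stable luciferase reporter of PERK-eIF2a-CHOP signalling | amount = 500 reporter cells seeded per well | timing = 6 h compound exposure at 37 °C after overnight seeding | controls = positive tunicamycin 10 µg/mL, negative DMSO alone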
Jurkat NFkB inh: inhibitors of induced NF-kB luciferase reporter, primary screen, TCR NF-kB activation inhibitor project, cell-based, luminescence, uHTS. inhibition, % at 4 µM. hit rate 0.53% among 330,000. AID 435003, 2010. Jurkat, PMA/ionomycin-induced NF-kB luciferase reporter; in the data active = inhibition above about 50%
Gli-Sufu block: Gli-Sufu pathway antagonists, primary screen, luciferase luminescence, Sufu-KO-LIGHT cells, uHTS. Sufu-KO-LIGHT fibroblasts, Gli luciferase reporter luminescence. hit rate 0.74% among 340,000. inhibition, % at 5 µM;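 active = inhibition above about 55%, limit read from the data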;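 also: 0% = DMSO-treated cells and 100% = wells with medium but no cells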
Jurkat NFkB conf: PMA/ionomycin-induced NF-kB reporter inhibitors, Jurkat retest, confirmation, T-cell NF-kB inhibitor project, cell-based, luminescence, single concentration. shares compounds with Jurkat NFkB inh. hit rate 27% among 2,700. inhibition, % at 4 µM. Jurkat NF-kB luciferase, 16 h;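 active = inhibition reaching about 45% at 4 µM in either replicate, limit read from the data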;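 also: plate controls were PMA/ionomycin stimulated DMSO wells for no effect and unstimulated DMSO wells for full effect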
* hit, by the source's call; / = no result given.

SMILES	697 NFkB inh	XBP1 UPR activ	CHOP inhibitor	UPR CHOP act	Jurkat NFkB inh	Gli-Sufu block	Jurkat NFkB conf
Cc1noc(C)c1COc1cccc(C(=O)OCC(=O)N2CC(=O)Nc3ccccc32)c1	6	2	/	-1	58*	3	48
Cc1cnc(C(=O)N(CC(C)C)c2c(N)n(CC(C)C)c(=O)[nH]c2=O)cn1	-21	-1	/	1	-16	-13	/
O=C1[C@H](Cc2ccccc2)NCC=CC[C@H](c2ccc(Cl)cc2)N1Cc1ccccc1	/	/	/	/	/	5	/
CCOc1ccc(S(=O)(=O)N2CCN=C2c2ccccc2)cc1	-65	-1	/	2	54*	0	12
O=C(/C=C/c1ccccn1)c1cc(Cl)cc(Cl)c1O	-11	-1	-25	4	67*	10	29
CNC1CCc2cc(OC)c(OC)c(OC)c2-c2ccc(SC)c(=O)cc21 (configuration not stated)	/	/	/	/	/	48	/
Cc1cccc(C(=O)N[C@H](C(=O)Nc2nc3ccccc3[nH]2)C(C)C)c1	-10	14	12	-1	60*	38	37
COc1cccc2cc(-c3csc(NC(=O)CCC(=O)NCCCN4CCC(C)CC4)n3)c(=O)oc12	-237	-1	-19	0	-158	-83	-104
CCOC(=O)c1c(C)[nH]c(C(=O)Nc2ccc3c(c2)OCO3)c1C	-154	1	9	6	-187	/	-94
COc1ccc2[nH]c(-c3cccc(F)c3)cc(=O)c2c1	-98	20	-56	3	37	3	/
CCN(CC)c1ccc(/C=N/N(c2ccccc2)c2ccccc2)c(O)c1	-12	-1	14	1	19	3	/
C/C(COc1ccccc1)=N\NC(=O)c1nnn(-c2nonc2N)c1CSc1ccccc1	-3	3	/	-2	2	7	/
CN(C)C(=O)CCc1ccc2c3c([nH]c2c1)[C@]1(C)[C@@H](C(=O)N2CCCCC2)C[C@H](CC(=O)NCc2ccco2)C(=O)N1CC3	12	0	/	2	/	1	/
O=[N+]([O-])c1ccccc1S(=O)(=O)N1CCN(C2CCN(Cc3ccccc3)CC2)CC1	12	-7	/	-3	2	-4	/
CN1CCN(c2ccc([N+](=O)[O-])cc2C(=O)c2ccc(Br)cc2)CC1	-31	2	5	-3	73*	7	26
CCc1oc(C(=O)OC)cc1CSC(=N)N	8	-4	-10	1	1	3	/
COc1ccc(/C=N/Nc2ncc(-c3ccccc3)cn2)c(OC)c1	5	5	69	0	18	-1	/
O=C(OCCN1C(=O)c2cccc3c(N4CCOCC4)ccc(c23)C1=O)c1ccc(Cl)cc1	-56	10	0	2	64*	-8	37
O=C(N/N=C\c1c(O)ccc2ccccc12)c1cncc(Br)c1	-8	-2	/	-5	52*	85*	79*
COc1ccc(/C=N/Nc2ncccc2[N+](=O)[O-])c(OC)c1	-171	-9	46	-6	-157	-93	1
CCOC(=O)c1[nH]c(C)c(C(=O)OCC(=O)NC(C)c2ccc(F)cc2)c1C (configuration not stated)	-69	3	/	11	60*	-7	51*
Cc1cccc(S(=O)(=O)Nc2ccc(-c3nc4ccc(C)cc4s3)cc2)c1	-165	4	-6	5	-179	-83	-52
Cc1ccc2c(c1)c(C)c(C)n2CC(O)Cn1nc(C)cc1C (configuration not stated)	-24	-2	44	-1	-24	3	/
O=C(NCCc1ccccc1O)c1cc2c(cc1[N+](=O)[O-])OCO2	/	/	/	/	/	10	/
Cc1ccc(C(=O)c2cc([N+](=O)[O-])ccc2N2CCCCC2)cc1C	-34	4	17	1	63*	43	42
COc1ccc(CCNc2nnc(Sc3nnnn3-c3ccccc3)s2)cc1OC	-130	6	/	-1	77*	36	55*
